The values below come from ChEMBL document CHEMBL1921795, “Discovery, synthesis, and structure-activity relationship development of a series of N-4-(2,5-dioxopyrrolidin-1-yl)phenylpicolinamides (VU0400195, ML182): characterization of a novel positive allosteric modulator of the metabotropic glutamate receptor 4 (mGlu(4)) with oral efficacy in an …” (J Med Chem, 2011).

Bounds are passed on as bounds.

T2 sequence (Q14833 whole entry): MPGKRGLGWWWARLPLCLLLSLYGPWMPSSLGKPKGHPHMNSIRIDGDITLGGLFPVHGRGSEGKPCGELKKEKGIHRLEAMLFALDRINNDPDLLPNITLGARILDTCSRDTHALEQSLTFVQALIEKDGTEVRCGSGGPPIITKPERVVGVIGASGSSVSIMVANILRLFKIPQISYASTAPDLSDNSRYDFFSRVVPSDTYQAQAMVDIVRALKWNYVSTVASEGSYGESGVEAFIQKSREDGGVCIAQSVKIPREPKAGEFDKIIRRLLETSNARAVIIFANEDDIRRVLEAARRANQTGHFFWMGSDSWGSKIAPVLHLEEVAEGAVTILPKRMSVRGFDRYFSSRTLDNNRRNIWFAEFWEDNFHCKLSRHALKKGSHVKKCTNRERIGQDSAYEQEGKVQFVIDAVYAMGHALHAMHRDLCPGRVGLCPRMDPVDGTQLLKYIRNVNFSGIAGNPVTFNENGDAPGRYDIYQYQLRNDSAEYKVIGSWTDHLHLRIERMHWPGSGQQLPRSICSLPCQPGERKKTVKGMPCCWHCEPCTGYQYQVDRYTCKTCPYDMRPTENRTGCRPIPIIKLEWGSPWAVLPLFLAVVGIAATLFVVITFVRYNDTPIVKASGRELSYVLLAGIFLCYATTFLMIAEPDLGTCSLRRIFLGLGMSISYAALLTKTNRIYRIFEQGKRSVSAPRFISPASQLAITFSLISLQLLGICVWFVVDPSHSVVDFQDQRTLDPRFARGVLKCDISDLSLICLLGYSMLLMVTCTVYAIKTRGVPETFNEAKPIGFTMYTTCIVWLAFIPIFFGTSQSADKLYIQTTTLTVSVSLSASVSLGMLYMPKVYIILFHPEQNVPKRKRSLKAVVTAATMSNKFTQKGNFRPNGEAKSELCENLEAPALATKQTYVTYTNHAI
Cytochrome P450 3A4, sequence (P08684 whole entry): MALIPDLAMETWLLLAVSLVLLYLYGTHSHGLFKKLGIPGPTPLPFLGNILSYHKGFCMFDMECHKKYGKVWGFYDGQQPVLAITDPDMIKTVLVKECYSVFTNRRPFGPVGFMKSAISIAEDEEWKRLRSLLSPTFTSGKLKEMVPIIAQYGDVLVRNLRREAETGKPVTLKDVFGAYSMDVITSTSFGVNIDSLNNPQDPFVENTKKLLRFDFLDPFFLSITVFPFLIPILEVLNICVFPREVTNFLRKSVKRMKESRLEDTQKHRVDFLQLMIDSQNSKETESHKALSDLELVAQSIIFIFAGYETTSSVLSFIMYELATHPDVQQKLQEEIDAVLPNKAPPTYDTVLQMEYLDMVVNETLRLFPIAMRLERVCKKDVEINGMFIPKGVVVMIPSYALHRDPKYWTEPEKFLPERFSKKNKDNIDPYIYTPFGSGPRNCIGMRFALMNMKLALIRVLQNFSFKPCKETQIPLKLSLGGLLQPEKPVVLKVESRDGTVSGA

For the first series, the target named is T1, Cytochrome P450 1A2 (Homo sapiens, UniProt P05177).
T1 sequence (P05177 whole entry): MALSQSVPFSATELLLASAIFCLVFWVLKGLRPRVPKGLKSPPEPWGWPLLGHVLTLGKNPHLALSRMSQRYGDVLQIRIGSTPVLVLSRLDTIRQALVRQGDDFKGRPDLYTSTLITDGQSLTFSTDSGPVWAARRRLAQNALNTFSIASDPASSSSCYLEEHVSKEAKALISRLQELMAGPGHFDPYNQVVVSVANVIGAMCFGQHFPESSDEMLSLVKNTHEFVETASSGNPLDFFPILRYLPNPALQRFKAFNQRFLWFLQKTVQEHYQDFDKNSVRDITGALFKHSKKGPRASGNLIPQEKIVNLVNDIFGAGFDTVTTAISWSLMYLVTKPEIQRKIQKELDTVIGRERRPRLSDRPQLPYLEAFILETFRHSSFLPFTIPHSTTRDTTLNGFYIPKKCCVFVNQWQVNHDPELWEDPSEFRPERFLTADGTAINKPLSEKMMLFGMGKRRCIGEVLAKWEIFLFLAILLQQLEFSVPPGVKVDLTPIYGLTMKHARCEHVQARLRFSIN
As to the kind of experiment: Inhibition of CYP1A2 in human liver microsomes using phenacetin as substrate.
Conditions: not given
A general note: Liver microsomes are a subcellular fraction often used to study metabolism.
For orientation: IC50 means the midpoint of a concentration-inhibition curve. Consider `O=C(Nc1ccc(N2C(=O)CC3(CCCCC3)C2=O)c(Cl)c1)c1ccccn1`, for which the IC50 is greater than 30000 nM.

Regarding `COc1cc(NC(=O)c2ccccn2)ccc1Cl`, the 50% inhibitory concentration (IC50) is less than 100 nM.

System in a further series: not listed separately
The series can be described thus: Intrinsic clearance in human hepatic microsomes. The format is ADME, Microsome. The settings on record: human liver microsomes.
For orientation: CLint scaled means a measure of how fast metabolising enzymes remove a compound, apart from limits set by blood flow. `O=C(Nc1ccc(N2C(=O)CC3(CCCCC3)C2=O)c(Cl)c1)c1ccccn1` had an intrinsic clearance (CLint scaled) of 19.4 mL/min/kg.

In the next series the target is Metabotropic glutamate receptor 4 (Rattus norvegicus, UniProt P31423). As to the kind of experiment: Positive allosteric modulator activity at rat mGlu4 receptor by thallium flux assay.
Metabotropic glutamate receptor 4 (Rattus norvegicus, UniProt P31423), sequence (P31423 whole entry): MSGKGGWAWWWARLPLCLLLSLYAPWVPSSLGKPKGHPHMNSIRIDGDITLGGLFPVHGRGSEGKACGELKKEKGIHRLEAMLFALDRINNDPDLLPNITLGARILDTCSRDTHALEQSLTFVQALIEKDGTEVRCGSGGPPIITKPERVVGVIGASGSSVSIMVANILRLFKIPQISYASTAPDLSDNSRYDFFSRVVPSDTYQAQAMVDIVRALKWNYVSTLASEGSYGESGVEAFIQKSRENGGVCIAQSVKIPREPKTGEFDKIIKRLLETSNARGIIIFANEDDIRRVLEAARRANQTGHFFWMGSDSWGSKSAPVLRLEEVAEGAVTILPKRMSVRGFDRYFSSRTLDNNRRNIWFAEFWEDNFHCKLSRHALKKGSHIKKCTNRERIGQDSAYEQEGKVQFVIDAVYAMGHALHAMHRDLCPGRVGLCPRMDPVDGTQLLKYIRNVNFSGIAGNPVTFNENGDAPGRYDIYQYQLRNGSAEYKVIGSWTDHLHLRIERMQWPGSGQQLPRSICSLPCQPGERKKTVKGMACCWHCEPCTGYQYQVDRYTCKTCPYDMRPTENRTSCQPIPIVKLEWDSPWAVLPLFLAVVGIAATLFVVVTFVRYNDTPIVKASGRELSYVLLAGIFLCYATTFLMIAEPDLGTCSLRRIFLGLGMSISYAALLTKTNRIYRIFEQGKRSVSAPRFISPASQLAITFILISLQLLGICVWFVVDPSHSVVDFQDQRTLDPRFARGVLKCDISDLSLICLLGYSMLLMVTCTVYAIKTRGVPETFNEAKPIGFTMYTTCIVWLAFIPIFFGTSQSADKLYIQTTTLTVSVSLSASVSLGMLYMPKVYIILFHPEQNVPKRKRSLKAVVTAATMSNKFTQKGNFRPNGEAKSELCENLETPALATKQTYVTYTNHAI
Conditions: not given
One may read the EC50 as the concentration needed to bring the measured effect to its halfway point. `O=C(Nc1ccc(N2C(=O)c3ccccc3C2=O)c(Cl)c1)c1ccccn1` yielded a concentration for a half-maximal effect (EC50) of 66.8 nM.

Molecule `O=C(Nc1ccc(N2S(=O)(=O)c3ccccc3S2(=O)=O)cc1)c1ccncn1` gave an EC50 of 242 nM.

`O=C(Nc1ccc(N2S(=O)(=O)c3ccccc3S2(=O)=O)cc1)c1nccs1` registered an EC50 of 201 nM.

`O=C(Nc1ccc(N2C(=O)c3cccc(Cl)c3C2=O)c(Cl)c1)c1ccccn1` displayed a 50% effective concentration (EC50) of 34.9 nM.

Consider `O=C(Nc1ccc(N2S(=O)(=O)c3ccccc3S2(=O)=O)cc1)c1cscn1`, for which it took 105 nM to reach a half-maximal effect (EC50).

On to `O=C(Nc1ccc(N2C(=O)[C@H]3CCCC[C@H]3C2=O)c(Cl)c1)c1ccccn1`, for which the EC50 came out at 645 nM.

In a further series the test system is Plasma. The series can be described thus: Fraction unbound in human plasma. The format is ADME, cell-free.
Conditions: not given
The molecule `O=C(Nc1ccc(N2C(=O)CC3(CCCCC3)C2=O)c(Cl)c1)c1ccccn1` had a Fu of 0.62%.

The next series concerns the target T2, Metabotropic glutamate receptor 4 (Homo sapiens, UniProt Q14833). The series can be described thus: Positive allosteric modulation of human mGlu4 receptor expressed in CHO cells coexpressing Gqi5 assessed as potentiation of glutamate-induced calcium mobilization relative to (-)-PHCCC. The format is functional, cell-based.
Conditions: not given
The procedure, abridged:
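CHO cells stably expressing human mGlu4 with chimeric Gqi5, plated overnight, loaded 45 min at 37 °C with 1 µM Fluo-4 AM. Compound (10-point, 1:3 dilutions) was added about 2.5 min before an EC20 glutamate, then EC80 glutamate 2 min later. Ca2+ fluorescence read at 470/540 nm. Four-parameter logistic fit.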
Background: A change in cytosolic calcium serves as a functional read-out for many receptors and channels.
For `O=C(Nc1ccc(N2S(=O)(=O)c3ccccc3S2(=O)=O)cc1)C1CCCCC1`, the Activity stood at 48.3%.

As to `O=C(Nc1ccc(N2C(=O)[C@@H]3[C@H](C2=O)[C@@H]2CC[C@H]3O2)c(Cl)c1)c1ccccn1`, the Activity is 90%.

As to `O=S1(=O)c2ccccc2S(=O)(=O)N1c1ccc(NC2(c3ccccn3)CC2)cc1`, the Activity is 62.7%.

Consider `O=C(Nc1ccc(N2S(=O)(=O)c3ccccc3S2(=O)=O)cc1F)c1ccccn1`, for which the Activity turned out to be 67.7%.

`O=C(Nc1ccc(N2S(=O)(=O)c3ccccc3S2(=O)=O)cc1)c1cccc(F)n1`: the Activity turned out to be 76.7%.

For the molecule `O=C(Nc1ccc(N2S(=O)(=O)c3ccccc3S2(=O)=O)cc1)c1ccco1`, the Activity came out at 110%.

Consider `O=C(Nc1ccc(N2C(=O)c3ccccc3C2=O)c(Cl)c1)c1ccccn1`, for which the Activity came to 104%.

As to `O=C(Nc1ccc(N2S(=O)(=O)c3ccccc3S2(=O)=O)cc1)c1ccncn1`, the Activity amounted to 100%.

Regarding `O=C(Nc1ccc(N2S(=O)(=O)c3ccccc3S2(=O)=O)cc1)c1nccs1`, the Activity turned out to be 122%.

As for `O=C(Nc1ccc(N2C(=O)c3cccc(Cl)c3C2=O)c(Cl)c1)c1ccccn1`, the Activity turned out to be 130%.

As to `O=C(Nc1ccc(N2S(=O)(=O)c3ccccc3S2(=O)=O)cc1)c1cscn1`, the Activity amounted to 123%.

On to `O=C(Nc1ccc(N2C(=O)[C@H]3CCCC[C@H]3C2=O)c(Cl)c1)c1ccccn1`, for which the Activity turned out to be 107%.

The target of the next series is Cytochrome P450 2C9 (Homo sapiens, UniProt P11712). As to the kind of experiment: Inhibition of CYP2C9 in human liver microsomes using diclofenac as substrate.
Cytochrome P450 2C9, sequence (P11712 whole entry): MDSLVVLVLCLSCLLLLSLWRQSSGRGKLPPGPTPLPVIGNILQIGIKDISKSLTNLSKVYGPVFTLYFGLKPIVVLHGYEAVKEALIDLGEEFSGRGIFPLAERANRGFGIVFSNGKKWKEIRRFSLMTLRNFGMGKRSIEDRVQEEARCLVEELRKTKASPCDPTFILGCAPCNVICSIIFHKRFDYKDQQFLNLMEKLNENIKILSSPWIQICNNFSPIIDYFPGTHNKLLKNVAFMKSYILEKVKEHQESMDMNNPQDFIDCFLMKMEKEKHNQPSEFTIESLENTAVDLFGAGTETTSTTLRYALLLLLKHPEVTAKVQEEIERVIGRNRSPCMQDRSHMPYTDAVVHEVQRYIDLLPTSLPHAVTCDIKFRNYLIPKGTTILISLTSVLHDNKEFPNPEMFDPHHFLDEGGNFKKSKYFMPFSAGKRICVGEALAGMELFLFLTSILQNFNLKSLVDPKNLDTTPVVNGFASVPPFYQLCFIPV
Conditions: not given
In the case of `O=C(Nc1ccc(N2C(=O)CC3(CCCCC3)C2=O)c(Cl)c1)c1ccccn1`, the IC50 was greater than 30000 nM.

The molecule `COc1cc(NC(=O)c2ccccn2)ccc1Cl` showed an IC50 greater than 30000 nM.

System in another series: not listed separately
As to the kind of experiment: Intrinsic clearance in rat hepatic microsomes at 1 uM by LC/MS/MS analysis. The format is ADME, Microsome. The settings on record: rat liver microsomes.
For the molecule `O=C(Nc1ccc(N2C(=O)CC3(CCCCC3)C2=O)c(Cl)c1)c1ccccn1`, the CLint scaled at 1 µM was 66.7 mL/min/kg.

A further series relates to Plasma. As to the kind of experiment: Fraction unbound in rat plasma by equilibrium dialysis. The format is ADME, cell-free.
Conditions: not given
The method, boiled down: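 Rat plasma spiked with compound, equilibrium dialysis against 25 mM phosphate buffer pH 7.4 for 4 h at 37 °C with shaking; both chambers matrix-matched, acetonitrile-extracted and quantified by LC/MS/MS; triplicate.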
(In general: In equilibrium dialysis only unbound substance equilibrates across the membrane.)
In the case of `O=C(Nc1ccc(N2C(=O)CC3(CCCCC3)C2=O)c(Cl)c1)c1ccccn1`, the Fu is given as 0.5%.

Another series addresses Cytochrome P450 3A4 (Homo sapiens, UniProt P08684). The series can be described thus: Inhibition of CYP3A4 in human liver microsomes using […] as substrate. It counts as ADME, Microsome.
Conditions: not given
`O=C(Nc1ccc(N2C(=O)CC3(CCCCC3)C2=O)c(Cl)c1)c1ccccn1`: the IC50 was greater than 30000 nM.

For the next series, the target named is Cytochrome P450 2D6 (Homo sapiens, UniProt P10635). As to the kind of experiment: Inhibition of CYP2D6 in human liver microsomes using […] as substrate.
Cytochrome P450 2D6, sequence (P10635 whole entry): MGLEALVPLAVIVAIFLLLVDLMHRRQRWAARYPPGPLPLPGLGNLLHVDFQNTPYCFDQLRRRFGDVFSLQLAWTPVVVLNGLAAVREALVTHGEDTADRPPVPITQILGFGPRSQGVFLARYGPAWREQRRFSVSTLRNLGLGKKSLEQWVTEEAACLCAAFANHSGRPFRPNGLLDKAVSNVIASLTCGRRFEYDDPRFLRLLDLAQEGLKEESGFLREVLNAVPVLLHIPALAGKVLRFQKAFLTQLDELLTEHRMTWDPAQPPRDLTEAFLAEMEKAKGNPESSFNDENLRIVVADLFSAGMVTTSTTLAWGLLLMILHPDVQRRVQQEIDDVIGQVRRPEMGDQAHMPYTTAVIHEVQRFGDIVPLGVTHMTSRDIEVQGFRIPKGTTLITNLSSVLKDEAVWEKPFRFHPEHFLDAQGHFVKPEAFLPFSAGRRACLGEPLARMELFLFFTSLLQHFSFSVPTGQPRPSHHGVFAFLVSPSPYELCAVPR
Conditions: not given
The format is ADME, Microsome. The procedure, abridged:
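Pooled human liver microsomes (0.1 mg/mL) with probe cocktail (phenacetin 10 µM, diclofenac 5 µM, dextromethorphan 5 µM, midazolam 2 µM) in 0.1 M phosphate pH 7.4; compound 100 nM–30 µM in duplicate, 15 min preincubation at 37 °C, then 1 mM NADPH for 8 min. LC/MS/MS of metabolite formation; IC50 derived.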
As for `O=C(Nc1ccc(N2C(=O)CC3(CCCCC3)C2=O)c(Cl)c1)c1ccccn1`, the IC50 was greater than 30000 nM.

The molecule `COc1cc(NC(=O)c2ccccn2)ccc1Cl` returned an IC50 greater than 30000 nM.

In another series the target is Metabotropic glutamate receptor 4 (Rattus norvegicus) (UniProt P31423). As to the kind of experiment: Positive allosteric modulator activity at rat mGlu4 receptor by thallium flux assay at 30 uM relative to glutamate.
Metabotropic glutamate receptor 4 (Rattus norvegicus), sequence (P31423 whole entry): as the sequence (P31423 whole entry) above
Conditions: not given
As to `O=C(Nc1ccc(N2C(=O)c3ccccc3C2=O)c(Cl)c1)c1ccccn1`, the fold change (FC) is 23.6.

Molecule `O=C(Nc1ccc(N2S(=O)(=O)c3ccccc3S2(=O)=O)cc1)c1ccncn1` yielded a fold change (FC) of 3.3.

In turn, `O=C(Nc1ccc(N2S(=O)(=O)c3ccccc3S2(=O)=O)cc1)c1nccs1` gave a fold change (FC) of 4.7.

Regarding `O=C(Nc1ccc(N2C(=O)c3cccc(Cl)c3C2=O)c(Cl)c1)c1ccccn1`, the fold change (FC) stood at 83.

Take `O=C(Nc1ccc(N2S(=O)(=O)c3ccccc3S2(=O)=O)cc1)c1cscn1`: the fold change (FC) was 7.3.

`O=C(Nc1ccc(N2C(=O)[C@H]3CCCC[C@H]3C2=O)c(Cl)c1)c1ccccn1` returned a fold change (FC) of 8.3.

Another series deals with Brain. As to the kind of experiment: Fraction unbound in rat brain homogenate by equilibrium dialysis.
Conditions: not given
The format is ADME, tissue-based.
In turn, `O=C(Nc1ccc(N2C(=O)CC3(CCCCC3)C2=O)c(Cl)c1)c1ccccn1` came in with a Fu of 1.7%.

The target in another series is Metabotropic glutamate receptor 4 (Rattus norvegicus) (UniProt P31423). The series can be described thus: Positive allosteric modulation of rat mGlu4 receptor assessed as potentiation of glutamate-induced thallium flux relative to (-)-PHCCC. Also noted: concentration or dose not given beside the values.
Conditions: not given
Regarding `O=C(Nc1ccc(N2C(=O)c3ccccc3C2=O)c(Cl)c1)c1ccccn1`, the Activity is 132%.

For the molecule `O=C(Nc1ccc(N2S(=O)(=O)c3ccccc3S2(=O)=O)cc1)c1ccncn1`, the Activity amounted to 103%.

Consider `O=C(Nc1ccc(N2S(=O)(=O)c3ccccc3S2(=O)=O)cc1)c1nccs1`, for which the Activity is 127%.

On to `O=C(Nc1ccc(N2C(=O)c3cccc(Cl)c3C2=O)c(Cl)c1)c1ccccn1`, for which the Activity turned out to be 137%.

Take `O=C(Nc1ccc(N2S(=O)(=O)c3ccccc3S2(=O)=O)cc1)c1cscn1`: the Activity was 115%.

For `O=C(Nc1ccc(N2C(=O)[C@H]3CCCC[C@H]3C2=O)c(Cl)c1)c1ccccn1`, the Activity worked out at 129%.

The next series concerns the target T2, Metabotropic glutamate receptor 4. The series can be described thus: Positive allosteric modulator activity at human mGlu4 receptor expressed in CHO cells expressing Gqi5 by calcium mobilization assay.
Conditions: not given
For `O=C(Nc1ccc(N2S(=O)(=O)c3ccccc3S2(=O)=O)cc1)C1CCCCC1`, the half-maximal effective concentration (EC50) stood at 765 nM.

Turning to `O=C(Nc1ccc(N2C(=O)[C@@H]3[C@H](C2=O)[C@@H]2CC[C@H]3O2)c(Cl)c1)c1ccccn1`, the EC50 is 1300 nM.

As to `O=S1(=O)c2ccccc2S(=O)(=O)N1c1ccc(NC2(c3ccccn3)CC2)cc1`, the EC50 worked out at 6400 nM.

Regarding `O=C(Nc1ccc(N2S(=O)(=O)c3ccccc3S2(=O)=O)cc1F)c1ccccn1`, the EC50 came out at 1100 nM.

`O=C(Nc1ccc(N2S(=O)(=O)c3ccccc3S2(=O)=O)cc1)c1cccc(F)n1`: the EC50 is 1800 nM.

On to `O=C(Nc1ccc(N2S(=O)(=O)c3ccccc3S2(=O)=O)cc1)c1ccco1`, for which the EC50 was 226 nM.

As for `O=C(Nc1ccc(N2S(=O)(=O)c3ccccc3S2(=O)=O)cc1)c1ccncn1`, the EC50 was found to be 179 nM.

Turning to `O=C(Nc1ccc(N2S(=O)(=O)c3ccccc3S2(=O)=O)cc1)c1nccs1`, the concentration giving a half-maximal response (EC50) came to 353 nM.

For the molecule `O=C(Nc1ccc(N2S(=O)(=O)c3ccccc3S2(=O)=O)cc1)c1cscn1`, the EC50 was 104 nM.
